Bioassay records (PubChem)
rCAG RNA binder: molecules binding r(CAG) RNA repeats; r(CAG) RNA repeat, TO-PRO-1 dye displacement fluorescence; inhibition, % at 3 µM; actives 1.3% (n = 370,000); AID 651821;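 active means inhibition above the plate cutoff, the mean of all test compounds on that plate plus 3 SD, cut at about 35% in these data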;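 further: higher means more dye released from RNA so lower well fluorescence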
ATG4B inh: inhibitors of human ATG4B cysteine protease; Q9Y4P1; ATG4B cleavage of LC3-PLA2, NBD-HPC fluorescence, 1 h; inhibition, % at 8.33 µM; actives 0.51% (n = 340,000); AID 504462; in the data active means inhibition above about 40%
UHRF1 MBD2 ctr: UHRF1 methyl-DNA binding inhibition | Q96T88 | UHRF1 binding to methylated oligo, TR-FRET | inhibition, % at 4.4 µM | actives 0.75% (n = 370,000) | AID 687016; in the data active means inhibition above about 21%;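 further: UHRF1 SRA domain binding a hemimethylated CpG hairpin DNA probe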
CSN deneddyl inh: inhibitors of human CSN-mediated cullin deneddylation; Q92905; Purified CSN, SCF-Nedd8-OG deneddylation, fluorescence polarization; inhibition, % at 12.5 µM; actives 0.38% (n = 360,000);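 active means pattern-corrected inhibition above about 35%, with an unprinted fluorescence ratio check between 0.5 and 1.5, limit read from the data, passing the limit was not always enough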
Target sequence (Q92905 whole entry, looked up, one chain of several): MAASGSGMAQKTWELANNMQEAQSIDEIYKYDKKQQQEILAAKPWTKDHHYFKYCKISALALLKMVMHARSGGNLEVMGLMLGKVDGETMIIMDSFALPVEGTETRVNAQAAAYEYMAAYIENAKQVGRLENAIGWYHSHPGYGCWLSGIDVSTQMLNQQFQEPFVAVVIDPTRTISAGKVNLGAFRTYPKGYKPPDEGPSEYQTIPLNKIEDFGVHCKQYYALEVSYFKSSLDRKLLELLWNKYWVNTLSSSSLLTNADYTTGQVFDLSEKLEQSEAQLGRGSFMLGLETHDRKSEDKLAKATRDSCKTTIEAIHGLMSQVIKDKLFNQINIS
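Detection – fluorescence polarization · System – HEK293T-derived human Csn5 enzyme · Controls – substrate-only high control, full reaction low control · Timing – 90 min, room temperature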
LEDGF integ inh: blocks HIV-1 LEDGF/p75-dependent DNA integration. actives 0.64% (n = 370,000). TR-FRET IN-LEDGF/p75 DNA integration, Eu/Cy5. inhibition, % at 3.7 µM;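 active means inhibition above the screen-wide mean plus 3 SD, cut at about 13% in these data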;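 further: signal is the Cy5 over europium emission ratio at 671 and 618 nm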
MBD2 inh: MBD2-methylated oligo binding inhibition; inhibition, % at 4.4 µM; actives 0.31% (n = 370,000); Q9UBB5; TR-FRET, MBD2 binding to methylated oligonucleotide; AID 686964; in the data active means inhibition above about 13%
Target sequence (Q9UBB5 whole entry, looked up): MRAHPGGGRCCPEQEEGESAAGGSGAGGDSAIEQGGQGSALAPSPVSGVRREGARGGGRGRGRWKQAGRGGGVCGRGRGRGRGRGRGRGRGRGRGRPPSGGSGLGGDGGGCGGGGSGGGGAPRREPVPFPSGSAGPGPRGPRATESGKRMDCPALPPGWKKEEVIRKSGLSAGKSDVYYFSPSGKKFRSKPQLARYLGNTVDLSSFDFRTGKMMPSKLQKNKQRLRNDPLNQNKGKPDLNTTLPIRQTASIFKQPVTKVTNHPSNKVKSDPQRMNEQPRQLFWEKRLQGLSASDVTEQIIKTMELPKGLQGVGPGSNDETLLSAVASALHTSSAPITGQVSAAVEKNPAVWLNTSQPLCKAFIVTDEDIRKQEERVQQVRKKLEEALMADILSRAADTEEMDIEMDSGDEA
rCAG bind conf: r(CAG) RNA repeat binding, confirmation | shares compounds with rCAG RNA binder | TO-PRO-1 dye displacement fluorescence | inhibition, % at 3 µM | actives 70% (n = 4,300) | AID 652065;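 active means inhibition above a per-plate cutoff, the mean inhibition of sample wells plus 3 SD, cut at about 35% in these data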;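 further: loss of TO-PRO-1 fluorescence as compound displaces dye from 1x1 AA loop RNA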
DNA CAG counter: disrupts DNA CAG TO-PRO-1 complex, flagging rCAG hits; shares compounds with rCAG RNA binder; d(CAG) DNA oligo TO-PRO-1 dye displacement, fluorescence; inhibition, % at 3 µM; actives 94% (n = 4,300); AID 652068;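 active means inhibition above its plate's cutoff, the mean test-well inhibition plus 3 SD, cut at about 4.8% in these data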;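 further: hits displace the dye from DNA and so lower well fluorescence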
dCAG dye DR: disrupts DNA CAG TO-PRO-1 complex in dose response. shares compounds with rCAG RNA binder. DNA CAG/GTC duplex TO-PRO-1 dye displacement fluorescence. IC50, µM. actives 20% (n = 250); in the data active means IC50 below about 10 µM
Numbers stand for hits; 0 = inactive; - = not tested or not shown. Rows were chosen to be rich in hits. Some 3.1% of all compounds tested hit in one or more screens of this group.

SMILES | rCAG RNA binder | ATG4B inh | UHRF1 MBD2 ctr | CSN deneddyl inh | LEDGF integ inh | MBD2 inh | rCAG bind conf | DNA CAG counter | others
COc1ccc(C)c(NC(=O)[C@@H]2CCCN2S(=O)(=O)c2cccc3cccnc23)c1 | - | - | 0 | - | 0 | 0 | - | -
CC(C(=O)Nc1ccc(O)cc1C(=O)O)N1C(=O)/C(=C\c2cccs2)SC1=S (stereo unspecified) | 80 | 0 | 0 | 0 | 0 | 0 | 80 | 41
COc1cc(NS(=O)(=O)c2ccc(NC(=S)NC(=O)c3ccc(F)c(F)c3)cc2)nc(OC)n1 | 49 | 0 | 0 | 0 | 0 | 0 | 54 | 12 | dCAG dye DR=0
CCC(C(=O)Nc1ccc(C(=O)O)cc1NC(=O)C(CC)c1ccccc1)c1ccccc1 (stereo unspecified) | 63.3 | 0 | 0 | 0 | 0 | 0 | 56.9 | 22.8
CC1(C(=O)NS(=O)(=O)c2ccc(Cl)s2)CCN1C(=O)c1ccccc1CCc1ccccc1 (stereo unspecified) | 71 | - | 0 | 0 | 0 | 0 | 72 | 31 | dCAG dye DR=3
O=C(NCCc1ccc(F)cc1)c1ccc2c(c1)ncn2C1CCCCC1 | 0 | - | 0 | - | 0 | 0 | - | -
C/C(=N\Nc1cc(C)nc(-c2ccccc2O)n1)c1ccccc1 | 0 | 0 | 0 | 0 | 0 | 0 | - | -
O=C(Nc1cccc(C(F)(F)F)c1)C(Sc1n[nH]c(=O)[nH]c1=O)c1ccccc1 (stereo unspecified) | 39 | 0 | 0 | 0 | 0 | 0 | 38 | 12
Nc1[nH]c2ccccc2c1C(=O)NC1CC1 | 0 | - | 0 | - | 0 | 0 | - | -
CCOc1cc(C(=O)NC)cc(Br)c1OC | 0 | 0 | 0 | 0 | 0 | 0 | - | -
O=C(Cn1cc2c(n1)CCCC2)NCc1cccnc1 | 0 | 0 | 0 | 0 | 0 | 0 | - | -
N#Cc1ccccc1NC(=O)C1CC(=O)N(c2ccc3c4c(cccc24)CC3)C1 (stereo unspecified) | 0 | 0 | 0 | 0 | 0 | 0 | - | -
COc1ccc(C2O[C@@H](C)[C@@H]3C(=O)N4CCc5c([nH]c6ccccc56)[C@@H]4C[C@@H]3N2C)cc1 (stereo partly specified) | 0 | - | 0 | - | 0 | 0 | - | -
COc1ccc(Cn2cc(CN3[C@H](Cc4ccccc4)COc4cc(Br)ccc4S3(=O)=O)nn2)cc1 | 0 | - | 0 | - | 0 | 0 | - | -
COc1cccc(C2C(C#N)=C(N)Oc3cc(C)oc(=O)c32)c1OC (stereo unspecified) | 0 | 0 | 0 | 0 | 0 | 0 | - | -
O=[N+]([O-])c1cc(C(F)(F)F)cc([N+](=O)[O-])c1NCCNC(=S)Nc1ccc(Cl)c(Cl)c1 | 36 | 0 | 0 | 0 | 0 | 0 | 0 | 6.6
CS(=O)(=O)C1=NSC2=NC(=O)/C(=C\c3cccn3-c3ccccc3Cl)C(=N)N21 | 83 | 0 | 0 | 0 | 0 | 0 | 77 | 39
COc1ccccc1/C=C1\SC(=S)N(CCC(=O)Nc2ccc(C(=O)O)c(O)c2)C1=O | 91 | 0 | 0 | 0 | 0 | 0 | 85 | 59
Nc1c(S(=O)(=O)c2cccc(Cl)c2)c2nc3ccccc3nc2n1CCN1CCOCC1 | 0 | 0 | 0 | 0 | 0 | 0 | - | -
NC(=O)C1CCN(c2nc(-c3ccc(Br)cc3)cs2)CC1 | 0 | 0 | 0 | 0 | 0 | 0 | - | -
CCn1c(SCC(=O)NN=Cc2cc(OC)ccc2OC)nnc1-c1ccc(OC)cc1 | 0 | - | 0 | - | 0 | 0 | - | -
C[C@H]1[C@@H](OC(=O)NCc2ccc(C(F)(F)F)cc2)CC[C@@]23CCCN2C(=O)CCC[C@@H]13 | - | - | 0 | - | 0 | 0 | - | -
Cc1cc2nc(-c3cccc(Br)c3)c(Cc3cccc(Cl)c3)n2c(C)c1Br | 40 | - | 0 | 0 | 0 | 0 | 0 | 5.9
COc1cccc(-n2c(C)cc(/C=C3/C(=N)N4C(=NC3=O)SN=C4S(C)(=O)=O)c2C)c1 | 65 | 0 | 0 | 0 | 0 | 0 | 79 | 50
CCCCCC(=O)Nc1cc(S(=O)(=O)N2CCCCC2)ccc1N1CCCCC1 | 0 | 0 | 0 | 0 | 0 | 0 | - | -
SMILES | rCAG RNA binder | ATG4B inh | UHRF1 MBD2 ctr | CSN deneddyl inh | LEDGF integ inh | MBD2 inh | rCAG bind conf | DNA CAG counter | others
CN(C)c1cccc(-c2cnc(N3CCC(C(N)=O)CC3)nc2)c1 | - | - | 0 | - | 0 | 0 | - | -
CC(O)(c1ccccc1)c1nc(-c2cccc(C(=O)O)c2)cs1 (stereo unspecified) | 0 | - | 0 | 0 | 0 | 0 | - | -
CCN1CCCCC(NC(=O)Cc2ccccc2)C1=O (stereo unspecified) | 0 | - | 0 | - | 0 | 0 | - | -
O=C(CCCN1C(=O)/C(=C\c2ccccc2)SC1=S)Nc1ccc(O)cc1C(=O)O | 80 | 0 | 0 | 0 | 0 | 0 | 68 | 32
C#CCNC(=O)C[C@H]1C[C@@]2(C(=O)OC)C(=C[C@H](C3CCCC3)O[C@@H]2C)N(Cc2ccc(Cl)cc2Cl)C1=O | 0 | - | 0 | - | 0 | 0 | - | -
O=C(Nc1cccc(C(=O)Nc2ccccc2C(=O)O)c1)c1cccc(Cl)c1 | 60 | 0 | 0 | 0 | 0 | 0 | 55 | 18
COc1ccc(/C=N/Nc2snc(SC)c2C#N)cc1OC | 50 | 0 | 0 | 0 | 0 | 0 | 36 | 11
Cc1ccc(S(=O)(=O)Oc2ccc(/C=N/N=C3/NC(=O)C(CC(=O)O)S3)cc2)cc1[N+](=O)[O-] (stereo unspecified) | 40.8 | 0 | 0 | 0 | 0 | 0 | 0 | 8.5
CC(C)OC(=O)c1c(NS(=O)(=O)c2ccccc2)sc2c1CCCC2 | 35 | 0 | 0 | 0 | 0 | 0 | 50 | 14
Cc1ccc([N+](=O)[O-])cc1NC(=S)NC(=O)C(C)(C)C | 0 | 0 | 0 | 0 | 0 | 0 | - | -
CCOC(=O)c1ccc(NC(=S)NNC(=O)c2cc(-c3cccnc3)nc3ccccc23)cc1 | 78 | 0 | 0 | 0 | 0 | 0 | 80 | 37
CC(NC(=O)COC(=O)c1cc(NS(=O)(=O)c2ccc(Cl)c([N+](=O)[O-])c2)ccc1O)C1CC2CCC1C2 (stereo unspecified) | 44 | 0 | 0 | 0 | 0 | 0 | 58 | 22
O=C(Nc1nc2ccccc2s1)c1cnccn1 | 0 | 0 | 0 | 0 | 0 | 0 | - | -
COCCNC(=O)C1Nc2ccc(C(F)(F)F)cc2C2C=CCC12 (stereo unspecified) | 44.3 | 0 | 0 | 0 | 0 | 0 | 0 | 0
COc1ccc(OC)c(/C=C2\Oc3cc(OCC(=O)N4CCC(C(=O)O)CC4)ccc3C2=O)c1 | 38 | 0 | 0 | 0 | 0 | 0 | 42 | 8.6
OC1(Cc2ccccc2)CCN(c2ncnc3sccc23)CC1 | - | - | 0 | - | 0 | 0 | - | -
Cn1c(=O)[nH]c2c(Br)nccc21 | 0 | - | 0 | - | 0 | 0 | - | -
N#C/C(C(=O)Nc1ccc(Cl)cc1)=C(/S)Nc1ccccc1 | 56 | 0 | 0 | 0 | 0 | 0 | 71 | 24 | dCAG dye DR=0
COc1ccc(OC)c(/C=C2\SC(=S)N(NS(=O)(=O)c3ccc(C)cc3)C2=O)c1 | 84 | 0 | 0 | 0 | 0 | 0 | 87 | 52
COC(=O)CNC(=O)CNC(=O)c1nn(-c2ccc(OC)c(OC)c2)c(=O)c2ccccc12 | 0 | 0 | 0 | 0 | 0 | 0 | - | -
CC(=O)NC(Cc1ccc2c(c1)OCO2)C(=O)N1CCCN(C(C)=O)CC1 (stereo unspecified) | 0 | - | 0 | - | 0 | 0 | - | -
Cn1c(SCc2ccccc2)nccc1=O | 0 | 0 | 0 | 0 | 0 | 0 | - | -
Cc1ccc(S(=O)(=O)N2[C@@H](c3ccc(F)cc3)C(C(=O)O)=CC[C@H]2c2ccc3c(c2)OCO3)cc1 | 53 | 0 | 0 | 0 | 0 | 0 | 51 | 17
